Experimental data published in ChEMBL document CHEMBL4330181, “Cytosine-Based TET Enzyme Inhibitors” (ACS Med Chem Lett, 2019).
Calls of active or inactive are those of the source. The rule behind the calls is not given here.

Key:
[1] = biological target: DNA (cytosine-5)-methyltransferase 3A (Homo sapiens) (UniProt Q9Y6K1); test: Inhibition of DNMT3A (unknown origin) at 500 uM
[2] = species: Mus musculus; test: Inhibition of TET in mouse HT22 cells assessed as reduction in global DNA 5-hmc level at 10 uM after 24 hrs by spectrophotometric method; format: cell-based
In short: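 HT-22 immortalized mouse hippocampal neurons dosed at 10 μM in 1% DMSO for 24 h, then lysed; DNA extracted and 5hmC detected with a 5hmC-specific antibody, colorimetric read-out giving percent 5hmC of all cytosine species. Vehicle control; N = 6 biological replicates per group, mean ± SEM, one-way ANOVA.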

[3] = biological target: Methylcytosine dioxygenase TET1 (Homo sapiens) (UniProt Q8NFU7); test: Inhibition of recombinant human N-terminal FLAG-tagged TET1 (1418 to 2136 residues) expressed in baculovirus infected sf9 cells assessed as reduction in oxidation of methylated dsDNA at 100 uM after 2 hrs by chemiluminescence assay relative to control
In short: (§1)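 ELISA of oxidation of methylated double-stranded DNA by recombinant human TET1 or TET2, inhibitor tested at 100 μM. N = 3, mean ± SEM; two-way ANOVA.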

[4] = biological target: Methylcytosine dioxygenase TET2 (Homo sapiens) (UniProt Q6N021); test: Inhibition of recombinant human C-terminal His/N-terminal FLAG-tagged TET2 (1129 to 2002 residues) expressed in baculovirus infected sf9 cells assessed as reduction in oxidation of methylated dsDNA at 100 uM after 2 hrs by chemiluminescence assay relative to control; in short: as §1

Sequence of Methylcytosine dioxygenase TET1 (Homo sapiens) (Q8NFU7 whole entry, the tested form may be a part): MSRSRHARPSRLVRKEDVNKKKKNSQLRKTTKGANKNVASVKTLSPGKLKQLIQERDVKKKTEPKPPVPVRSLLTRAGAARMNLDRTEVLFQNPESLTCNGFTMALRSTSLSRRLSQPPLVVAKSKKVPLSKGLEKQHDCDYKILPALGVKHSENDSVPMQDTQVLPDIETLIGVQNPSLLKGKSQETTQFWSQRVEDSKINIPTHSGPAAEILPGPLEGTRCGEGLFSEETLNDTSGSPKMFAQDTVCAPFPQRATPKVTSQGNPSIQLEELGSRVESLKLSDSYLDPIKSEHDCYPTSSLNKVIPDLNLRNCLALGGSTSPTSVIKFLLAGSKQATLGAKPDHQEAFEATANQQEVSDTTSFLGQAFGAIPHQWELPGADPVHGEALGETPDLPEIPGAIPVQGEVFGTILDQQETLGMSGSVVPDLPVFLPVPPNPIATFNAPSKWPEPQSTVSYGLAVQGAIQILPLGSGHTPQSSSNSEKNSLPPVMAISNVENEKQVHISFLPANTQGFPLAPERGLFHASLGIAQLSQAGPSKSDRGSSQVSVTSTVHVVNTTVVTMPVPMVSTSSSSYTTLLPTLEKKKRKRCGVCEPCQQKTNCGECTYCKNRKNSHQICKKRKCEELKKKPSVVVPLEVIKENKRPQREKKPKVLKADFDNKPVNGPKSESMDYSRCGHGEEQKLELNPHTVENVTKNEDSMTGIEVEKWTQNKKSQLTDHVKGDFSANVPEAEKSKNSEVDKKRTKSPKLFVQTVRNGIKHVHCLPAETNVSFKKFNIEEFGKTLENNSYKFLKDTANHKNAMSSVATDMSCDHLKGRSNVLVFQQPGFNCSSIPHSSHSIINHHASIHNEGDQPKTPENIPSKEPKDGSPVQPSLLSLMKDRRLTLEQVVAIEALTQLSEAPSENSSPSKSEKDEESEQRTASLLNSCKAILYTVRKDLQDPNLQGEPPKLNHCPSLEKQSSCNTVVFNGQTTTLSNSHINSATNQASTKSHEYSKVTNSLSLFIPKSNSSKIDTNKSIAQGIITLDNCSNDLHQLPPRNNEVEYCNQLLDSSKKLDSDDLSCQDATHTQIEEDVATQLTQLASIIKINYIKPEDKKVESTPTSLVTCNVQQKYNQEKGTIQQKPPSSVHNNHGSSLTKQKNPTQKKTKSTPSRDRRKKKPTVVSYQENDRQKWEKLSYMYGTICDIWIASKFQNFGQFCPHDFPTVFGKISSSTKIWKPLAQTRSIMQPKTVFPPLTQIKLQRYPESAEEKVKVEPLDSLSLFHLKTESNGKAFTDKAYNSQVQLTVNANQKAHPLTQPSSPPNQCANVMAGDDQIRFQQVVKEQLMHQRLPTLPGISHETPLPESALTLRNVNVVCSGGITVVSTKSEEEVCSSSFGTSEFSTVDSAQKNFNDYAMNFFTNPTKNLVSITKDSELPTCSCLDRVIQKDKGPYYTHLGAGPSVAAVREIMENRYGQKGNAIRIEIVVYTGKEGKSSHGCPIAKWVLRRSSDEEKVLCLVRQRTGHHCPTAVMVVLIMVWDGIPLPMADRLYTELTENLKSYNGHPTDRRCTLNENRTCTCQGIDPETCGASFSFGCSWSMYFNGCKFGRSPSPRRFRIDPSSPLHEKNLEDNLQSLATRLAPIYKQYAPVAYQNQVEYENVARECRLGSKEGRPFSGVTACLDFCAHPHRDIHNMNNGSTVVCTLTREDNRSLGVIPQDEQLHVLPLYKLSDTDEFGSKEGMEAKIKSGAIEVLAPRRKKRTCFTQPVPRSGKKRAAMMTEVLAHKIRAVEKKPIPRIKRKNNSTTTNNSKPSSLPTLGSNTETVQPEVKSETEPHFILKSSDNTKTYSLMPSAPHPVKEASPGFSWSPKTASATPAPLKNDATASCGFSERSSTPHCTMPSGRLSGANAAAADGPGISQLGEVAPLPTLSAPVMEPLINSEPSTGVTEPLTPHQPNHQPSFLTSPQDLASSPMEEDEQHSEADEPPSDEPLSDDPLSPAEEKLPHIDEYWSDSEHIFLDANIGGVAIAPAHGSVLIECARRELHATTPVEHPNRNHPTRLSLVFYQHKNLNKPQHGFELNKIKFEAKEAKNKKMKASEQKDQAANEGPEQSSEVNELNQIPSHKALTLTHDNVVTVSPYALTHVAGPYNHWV
Sequence of DNA (cytosine-5)-methyltransferase 3A (Homo sapiens) (Q9Y6K1 whole entry, looked up): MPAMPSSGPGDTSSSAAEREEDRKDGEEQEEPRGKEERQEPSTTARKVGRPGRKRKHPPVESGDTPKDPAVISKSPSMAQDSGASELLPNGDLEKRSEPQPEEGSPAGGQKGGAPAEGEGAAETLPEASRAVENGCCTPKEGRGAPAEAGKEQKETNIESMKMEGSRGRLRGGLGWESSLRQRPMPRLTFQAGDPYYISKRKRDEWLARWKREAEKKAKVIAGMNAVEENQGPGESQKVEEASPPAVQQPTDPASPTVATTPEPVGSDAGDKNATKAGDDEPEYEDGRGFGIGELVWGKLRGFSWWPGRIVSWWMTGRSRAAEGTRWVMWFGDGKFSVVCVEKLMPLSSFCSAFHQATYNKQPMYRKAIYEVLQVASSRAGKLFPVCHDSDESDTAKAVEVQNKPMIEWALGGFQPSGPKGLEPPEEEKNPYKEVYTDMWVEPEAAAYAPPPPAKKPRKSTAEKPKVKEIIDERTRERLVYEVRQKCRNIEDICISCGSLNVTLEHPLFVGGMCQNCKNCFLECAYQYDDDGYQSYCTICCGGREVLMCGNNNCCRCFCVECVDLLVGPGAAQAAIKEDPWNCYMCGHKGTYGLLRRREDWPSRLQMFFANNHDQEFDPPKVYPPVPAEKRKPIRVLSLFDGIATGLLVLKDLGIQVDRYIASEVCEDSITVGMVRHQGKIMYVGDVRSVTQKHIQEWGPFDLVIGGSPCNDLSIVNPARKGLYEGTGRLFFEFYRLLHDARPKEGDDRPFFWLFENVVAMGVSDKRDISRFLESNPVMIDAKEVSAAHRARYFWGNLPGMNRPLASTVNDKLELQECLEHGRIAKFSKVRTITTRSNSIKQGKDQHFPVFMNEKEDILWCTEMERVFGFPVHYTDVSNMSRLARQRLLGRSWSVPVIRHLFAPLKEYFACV

Row | inhibition [1] | inhibition [3] | inhibition [4] | SMILES | inhibition [2]
1 |  | inactive | inactive | Nc1nc(=O)n(-c2ccc(-c3ccccc3)cc2)cc1Cl | 
2 |  | inactive | inactive | Nc1nc(=O)n(-c2ccccc2-c2ccccc2)cc1Cl | 
3 |  | inactive | inactive | Nc1nc(=O)n(-c2ccccc2)cc1C(F)(F)F | 

More lines, now with the values behind:

Row | SMILES | inhibition [1] | inhibition [3] | inhibition [4] | inhibition [2]
4 | Nc1nc(=O)n(-c2cccc(-c3ccccc3)c2)cc1Cl | inactive | Active |  | Active
5 | Nc1ccn(-c2ccccc2)c(=O)n1 |  | inactive | inactive | 
6 | Nc1nc(=O)n(-c2ccccc2)cc1Cl |  | 57% | 43% | inactive
